Experimental data as given in ChEMBL document CHEMBL2440064, “Synthesis and biological evaluation of 2-amino-5-aryl-3-benzylthiopyridine scaffold based potent c-Met inhibitors” (Bioorg Med Chem, 2013).
Activity calls are given as the source filed them. No cut-off for these calls is given here.

Assays:
[1] = target: T1, TPR/MET fusion protein (Mus musculus) (UniProt P16056+F6ZDS4); test: Inhibition of TPR/Met in mouse BAF3 cells assessed as inhibition of p44/42 phosphorylation at 0.08 to 10 uM after 2 hrs by Western blotting analysis; format: cell-based
T1 sequence (F6ZDS4 whole entry partner, the tested form may be a part): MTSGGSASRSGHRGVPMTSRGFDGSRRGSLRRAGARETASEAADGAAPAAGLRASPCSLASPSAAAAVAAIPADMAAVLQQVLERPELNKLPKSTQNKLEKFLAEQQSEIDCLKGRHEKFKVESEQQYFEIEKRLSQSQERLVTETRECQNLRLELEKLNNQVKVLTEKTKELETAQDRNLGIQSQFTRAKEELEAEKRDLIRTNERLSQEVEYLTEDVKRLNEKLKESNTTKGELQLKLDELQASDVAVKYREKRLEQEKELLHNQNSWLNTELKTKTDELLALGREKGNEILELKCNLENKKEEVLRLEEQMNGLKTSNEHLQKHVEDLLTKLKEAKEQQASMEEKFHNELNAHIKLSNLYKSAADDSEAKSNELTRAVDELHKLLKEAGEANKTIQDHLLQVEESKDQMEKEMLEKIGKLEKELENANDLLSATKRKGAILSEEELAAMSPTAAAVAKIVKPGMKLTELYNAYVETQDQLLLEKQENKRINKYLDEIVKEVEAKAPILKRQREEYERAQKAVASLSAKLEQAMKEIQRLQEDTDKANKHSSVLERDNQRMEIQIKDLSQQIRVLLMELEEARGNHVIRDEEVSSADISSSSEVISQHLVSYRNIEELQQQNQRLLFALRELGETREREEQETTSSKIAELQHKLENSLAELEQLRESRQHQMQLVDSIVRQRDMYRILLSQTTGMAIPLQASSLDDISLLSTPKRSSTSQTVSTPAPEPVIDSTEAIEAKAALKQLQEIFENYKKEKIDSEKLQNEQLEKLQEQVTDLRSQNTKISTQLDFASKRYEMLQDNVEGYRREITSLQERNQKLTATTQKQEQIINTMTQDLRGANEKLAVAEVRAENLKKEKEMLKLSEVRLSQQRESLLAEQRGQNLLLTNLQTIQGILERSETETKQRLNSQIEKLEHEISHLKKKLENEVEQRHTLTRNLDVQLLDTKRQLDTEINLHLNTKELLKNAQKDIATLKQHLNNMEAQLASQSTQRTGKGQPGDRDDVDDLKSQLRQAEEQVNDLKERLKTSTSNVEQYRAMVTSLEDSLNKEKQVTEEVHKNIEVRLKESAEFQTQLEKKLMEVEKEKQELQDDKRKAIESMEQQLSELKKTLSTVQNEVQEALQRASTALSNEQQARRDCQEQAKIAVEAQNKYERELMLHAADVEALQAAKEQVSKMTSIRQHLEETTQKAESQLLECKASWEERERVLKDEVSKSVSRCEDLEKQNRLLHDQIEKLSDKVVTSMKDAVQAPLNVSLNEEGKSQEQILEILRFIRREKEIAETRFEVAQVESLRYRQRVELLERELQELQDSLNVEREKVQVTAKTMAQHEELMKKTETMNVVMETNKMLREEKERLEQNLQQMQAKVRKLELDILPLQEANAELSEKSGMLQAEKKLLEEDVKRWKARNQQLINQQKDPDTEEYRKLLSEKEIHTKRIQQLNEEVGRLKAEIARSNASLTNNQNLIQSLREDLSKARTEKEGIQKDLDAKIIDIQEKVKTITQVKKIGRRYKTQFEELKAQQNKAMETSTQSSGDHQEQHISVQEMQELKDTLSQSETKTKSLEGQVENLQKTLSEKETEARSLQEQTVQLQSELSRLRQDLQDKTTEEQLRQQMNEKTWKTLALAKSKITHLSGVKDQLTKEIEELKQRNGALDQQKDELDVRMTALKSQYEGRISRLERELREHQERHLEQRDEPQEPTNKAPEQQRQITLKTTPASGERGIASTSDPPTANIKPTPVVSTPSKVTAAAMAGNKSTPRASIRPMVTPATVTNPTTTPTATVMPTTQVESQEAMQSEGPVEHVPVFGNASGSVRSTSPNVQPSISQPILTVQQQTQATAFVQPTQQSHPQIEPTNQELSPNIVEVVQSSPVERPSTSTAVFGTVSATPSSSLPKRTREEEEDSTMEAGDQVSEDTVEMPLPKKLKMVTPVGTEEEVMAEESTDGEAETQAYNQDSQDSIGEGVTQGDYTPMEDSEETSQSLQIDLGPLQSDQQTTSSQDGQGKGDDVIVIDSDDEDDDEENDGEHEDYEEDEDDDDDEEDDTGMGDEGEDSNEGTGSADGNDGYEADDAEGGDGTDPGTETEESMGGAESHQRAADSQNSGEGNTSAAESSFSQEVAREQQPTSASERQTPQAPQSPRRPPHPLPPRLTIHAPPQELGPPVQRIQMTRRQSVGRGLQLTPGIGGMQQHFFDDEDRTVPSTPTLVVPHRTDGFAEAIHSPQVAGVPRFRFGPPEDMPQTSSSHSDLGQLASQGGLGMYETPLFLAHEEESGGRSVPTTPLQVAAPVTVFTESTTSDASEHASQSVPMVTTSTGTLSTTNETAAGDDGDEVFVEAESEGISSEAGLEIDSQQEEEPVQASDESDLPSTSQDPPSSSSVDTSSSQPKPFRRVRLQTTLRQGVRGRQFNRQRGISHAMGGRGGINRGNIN
T1 sequence (P16056 25-1379 limits assumed): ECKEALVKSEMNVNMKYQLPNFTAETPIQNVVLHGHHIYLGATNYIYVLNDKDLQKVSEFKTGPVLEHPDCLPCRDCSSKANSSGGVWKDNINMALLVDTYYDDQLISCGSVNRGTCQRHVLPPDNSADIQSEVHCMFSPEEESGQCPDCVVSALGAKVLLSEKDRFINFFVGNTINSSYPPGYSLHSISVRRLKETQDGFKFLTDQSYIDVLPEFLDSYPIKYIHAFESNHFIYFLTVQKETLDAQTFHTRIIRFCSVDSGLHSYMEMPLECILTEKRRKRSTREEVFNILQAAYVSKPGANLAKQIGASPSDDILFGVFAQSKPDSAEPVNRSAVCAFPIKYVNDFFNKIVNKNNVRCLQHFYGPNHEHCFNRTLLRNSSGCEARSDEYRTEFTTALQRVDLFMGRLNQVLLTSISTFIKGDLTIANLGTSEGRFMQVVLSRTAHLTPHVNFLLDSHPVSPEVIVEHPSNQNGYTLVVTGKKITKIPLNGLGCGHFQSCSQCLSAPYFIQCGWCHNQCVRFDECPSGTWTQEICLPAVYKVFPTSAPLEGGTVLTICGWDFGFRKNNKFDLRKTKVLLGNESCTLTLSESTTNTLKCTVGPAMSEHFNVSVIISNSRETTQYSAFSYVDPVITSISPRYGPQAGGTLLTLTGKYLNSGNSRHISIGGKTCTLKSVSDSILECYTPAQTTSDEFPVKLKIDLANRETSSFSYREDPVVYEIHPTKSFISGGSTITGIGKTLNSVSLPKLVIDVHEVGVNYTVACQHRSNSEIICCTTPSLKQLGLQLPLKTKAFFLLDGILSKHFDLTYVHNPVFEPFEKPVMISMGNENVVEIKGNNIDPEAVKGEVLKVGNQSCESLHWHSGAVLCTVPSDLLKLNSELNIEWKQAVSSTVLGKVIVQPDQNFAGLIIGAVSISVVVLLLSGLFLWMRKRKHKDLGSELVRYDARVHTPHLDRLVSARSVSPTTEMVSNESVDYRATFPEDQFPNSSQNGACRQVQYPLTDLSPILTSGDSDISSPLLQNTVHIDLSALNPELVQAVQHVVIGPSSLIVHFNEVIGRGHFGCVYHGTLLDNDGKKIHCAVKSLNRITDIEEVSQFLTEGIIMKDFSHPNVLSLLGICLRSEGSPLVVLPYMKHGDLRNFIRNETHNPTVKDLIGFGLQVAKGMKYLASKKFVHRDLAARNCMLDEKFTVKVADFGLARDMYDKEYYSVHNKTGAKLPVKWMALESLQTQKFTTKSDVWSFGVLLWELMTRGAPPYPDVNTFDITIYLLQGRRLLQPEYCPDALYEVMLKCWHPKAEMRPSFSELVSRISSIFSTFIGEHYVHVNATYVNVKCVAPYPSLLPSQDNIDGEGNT
Summary of the method: (§1)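 Cells grown to exponential phase, treated with compound 2 h at 37°C, lysed in 1× SDS sample buffer, resolved on 10% SDS-PAGE and transferred to nitrocellulose for immunoblotting.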

[2] = target: T1, TPR/MET fusion protein (Mus musculus); test: Inhibition of TPR/Met phosphorylation in mouse BAF3 cells after 2 hrs by Western blotting analysis; format: cell-based; summary of the method: as §1
[3] = tested on: MCF7; test: Antiproliferative activity against human MCF7 cells after 72 hrs; settings: MCF7, 72 h
[4] = target: T2, Hepatocyte growth factor receptor (Homo sapiens, UniProt P08581); test: Inhibition of c-Met in human SNU5 cells assessed as inhibition of p44/42 phosphorylation at 0.16 to 20 uM after 2 hrs by Western blotting analysis; format: cell-based; settings: SNU-5; summary of the method: as §1
T2 sequence (P08581 whole entry): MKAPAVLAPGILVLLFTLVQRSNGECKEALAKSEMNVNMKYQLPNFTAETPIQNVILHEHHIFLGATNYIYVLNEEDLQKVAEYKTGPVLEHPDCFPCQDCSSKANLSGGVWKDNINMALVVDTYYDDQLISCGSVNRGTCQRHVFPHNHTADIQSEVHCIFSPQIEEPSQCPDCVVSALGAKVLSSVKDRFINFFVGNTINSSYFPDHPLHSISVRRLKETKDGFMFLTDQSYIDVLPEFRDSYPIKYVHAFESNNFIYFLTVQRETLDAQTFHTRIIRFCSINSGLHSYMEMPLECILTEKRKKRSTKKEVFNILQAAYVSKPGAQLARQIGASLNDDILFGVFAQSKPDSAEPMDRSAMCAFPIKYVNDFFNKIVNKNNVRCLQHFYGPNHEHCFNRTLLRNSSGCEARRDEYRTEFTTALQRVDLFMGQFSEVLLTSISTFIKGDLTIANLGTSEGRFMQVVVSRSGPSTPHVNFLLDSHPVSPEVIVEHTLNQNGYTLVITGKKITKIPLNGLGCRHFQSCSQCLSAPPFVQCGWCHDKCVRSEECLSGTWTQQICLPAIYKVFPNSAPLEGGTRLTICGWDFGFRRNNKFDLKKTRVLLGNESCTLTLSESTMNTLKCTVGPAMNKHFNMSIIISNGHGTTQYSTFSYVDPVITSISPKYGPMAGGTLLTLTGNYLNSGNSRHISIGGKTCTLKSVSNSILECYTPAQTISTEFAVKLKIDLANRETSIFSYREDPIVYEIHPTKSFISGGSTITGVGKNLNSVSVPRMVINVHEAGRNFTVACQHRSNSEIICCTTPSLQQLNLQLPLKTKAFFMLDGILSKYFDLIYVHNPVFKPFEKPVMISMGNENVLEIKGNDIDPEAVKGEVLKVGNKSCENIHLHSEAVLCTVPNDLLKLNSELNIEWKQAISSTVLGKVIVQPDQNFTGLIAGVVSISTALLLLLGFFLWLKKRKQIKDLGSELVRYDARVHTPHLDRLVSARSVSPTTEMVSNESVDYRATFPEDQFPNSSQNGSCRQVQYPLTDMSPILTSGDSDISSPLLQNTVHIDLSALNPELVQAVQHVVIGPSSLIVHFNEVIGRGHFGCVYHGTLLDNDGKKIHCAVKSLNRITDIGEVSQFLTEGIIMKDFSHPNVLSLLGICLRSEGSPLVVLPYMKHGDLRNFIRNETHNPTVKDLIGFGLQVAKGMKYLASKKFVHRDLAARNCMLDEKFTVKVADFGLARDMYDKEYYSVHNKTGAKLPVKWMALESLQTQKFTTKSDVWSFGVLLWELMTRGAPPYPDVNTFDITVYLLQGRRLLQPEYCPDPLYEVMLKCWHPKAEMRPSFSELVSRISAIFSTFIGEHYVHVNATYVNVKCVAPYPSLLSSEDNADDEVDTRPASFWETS

[5] = tested on: Mus musculus; test: Toxicity in mouse allografted with mouse NIH/3T3 cells assessed as decrease in body weight at 100 mg/kg, po qd administered for 2 weeks measured twice per week; format: organism-based, NIH3T3; parameters: dose 100 mg/kg, route oral; settings: in vivo, 336 h
Summary of the method: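 Tumor fragments of 1 mm³ implanted s.c. in the right flank of nude mice with a trocar. Mice randomized once tumors reached 100–150 mm³. Oral dosing 7 days/week for 2 weeks; vehicle-only controls. Tumors measured twice weekly by microcaliper; body weight monitored.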

[6] = tested on: NIH3T3; test: Antiproliferative activity against mouse NIH/3T3 cells expressing TPR/Met fusion protein after 72 hrs; format: functional, cell-based; settings: NIH3T3, 72 h
Summary of the method: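 Cells seeded in 96-well plates, exposed next day to a range of compound concentrations and cultured 72 h; proliferation read by sulforhodamine B or CCK-8. IC50 as mean ± SD (μM) from three separate experiments.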

[7] = target: T2, Hepatocyte growth factor receptor; test: Inhibition of c-Met phosphorylation in human MKN45 cells after 2 hrs by Western blotting analysis; format: cell-based; settings: MKN-45
Summary of the method: (§2)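 Cells grown under regular conditions to exponential phase, exposed to compound at indicated concentrations for 2 h at 37°C, lysed in 1× SDS sample buffer. Lysates resolved on 10% SDS-PAGE and transferred to nitrocellulose for immunoblotting.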

[8] = target: Epidermal growth factor receptor (Homo sapiens, UniProt P00533); settings: HCC827, at 0.5 µM
[9] = target: Platelet-derived growth factor receptor beta (Homo sapiens, UniProt P09619); test: Inhibition of PDGFRbeta (unknown origin) using poly (Glu, Tyr) 4:1 as substrate after 60 mins by ELISA
Summary of the method: (§3)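 ELISA on wells precoated with 20 µg/mL poly(Glu,Tyr)4:1. Purified kinase with 10 µmol/L ATP in 50 mM HEPES pH 7.4, 50 mM MgCl₂, 0.5 mM MnCl₂, 0.2 mM Na₃VO₄, 1 mM DTT; 1% DMSO vehicle. 60 min at 37°C. Phosphotyrosine detected with PY99 antibody, then HRP anti-mouse IgG and o-phenylenediamine/H₂O₂, A490. Inhibition = [1−(A490/A490 control)]×100%; IC50 from curves.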

[10] = target: Ephrin type-B receptor 2 (Homo sapiens, UniProt P29323); test: Inhibition of EPHB2 (unknown origin) using poly (Glu, Tyr) 4:1 as substrate after 60 mins by ELISA; summary of the method: as §3
[11] = target: Tyrosine-protein kinase ABL1 (Homo sapiens, UniProt P00519); test: Inhibition of Abl (unknown origin) using poly (Glu, Tyr) 4:1 as substrate after 60 mins by ELISA; summary of the method: as §3
[12] = tested on: MKN-45; test: Induction of cell cycle arrest in human MKN45 cells assessed as accumulation at G1 phase at 1 uM after 24 hrs by propidium iodide staining-based FACS analysis (reference value: 39.1%); format: functional
[13] = tested on: SK-OV-3; test: Antiproliferative activity against human SKOV3 cells after 72 hrs; settings: SK-OV-3, 72 h
[14] = target: Ephrin type-A receptor 2 (Homo sapiens, UniProt P29317); test: Inhibition of EPHA2 (unknown origin) using poly (Glu, Tyr) 4:1 as substrate after 60 mins by ELISA; summary of the method: as §3
[15] = target: ALK tyrosine kinase receptor (Homo sapiens, UniProt Q9UM73); test: Inhibition of ALK (unknown origin) using poly (Glu, Tyr) 4:1 as substrate after 60 mins by ELISA; summary of the method: as §3
[16] = target: T1, TPR/MET fusion protein (Mus musculus); test: Inhibition of TPR/Met phosphorylation in mouse NIH3T3 cells after 2 hrs by Western blotting analysis; format: cell-based; summary of the method: as §1
[17] = Clearance in rat at 2 mg/kg, iv and 10 mg/kg, po; format: ADME, organism-based; settings: in vivo
Summary of the method: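 Rat pharmacokinetics after a single intravenous dose (2 mg/kg) and a single oral dose (10 mg/kg).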

[18] = target: Hepatocyte growth factor receptor (Canis lupus familiaris) (UniProt Q75ZY9); test: Inhibition of c-Met in MDCK cells assessed as HGF-induced cell motility at 0.3 to 3 uM after 1 to 10 hrs by wound-healing assay; format: cell-based
Summary of the method: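 MDCK monolayers in 12-well plates, pre-incubated 30 min serum-free. Scratch wound made with micropipette and washed, then compound added with or without 50 ng/mL recombinant human HGF at 37°C. Phase-contrast images at 0 and 10 h.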

[19] = Oral bioavailability in rat at 10 mg/kg; format: ADME, organism-based; settings: in vivo
Summary of the method: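 Rats given a single iv dose (2 mg/kg) or a single po dose (10 mg/kg).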

[20] = tested on: BaF3; test: Induction of cell cycle arrest in mouse BAF3 cells expressing TPR/Met fusion protein assessed as accumulation at G1 phase at 1 uM after 24 hrs by propidium iodide staining-based FACS analysis (reference value: 26.6%); format: functional
[21] = target: Vascular endothelial growth factor receptor 1 (Homo sapiens, UniProt P17948); test: Inhibition of FLT1 (unknown origin) using poly (Glu, Tyr) 4:1 as substrate after 60 mins by ELISA; summary of the method: as §3
[22] = target: T2, Hepatocyte growth factor receptor; test: Inhibition of c-Met phosphorylation in human EBC1 cells after 2 hrs by Western blotting analysis; format: cell-based; summary of the method: as §2
[23] = tested on: NCI-H661; test: Antiproliferative activity against human NCI-H661 cells after 72 hrs; settings: NCI-H661, 72 h
[24] = target: Fibroblast growth factor receptor 1 (Homo sapiens, UniProt P11362); test: Inhibition of FGFR1 (unknown origin) using poly (Glu, Tyr) 4:1 as substrate after 60 mins by ELISA; summary of the method: as §3
[25] = tested on: NCI-H441; test: Antiproliferative activity against human NCI-H441 cells after 72 hrs; settings: NCI-H441, 72 h
[26] = target: Macrophage-stimulating protein receptor (Homo sapiens, UniProt Q04912); test: Inhibition of RON (unknown origin) using poly (Glu, Tyr) 4:1 as substrate after 60 mins by ELISA; summary of the method: as §3
[27] = target: T2, Hepatocyte growth factor receptor; test: Inhibition of c-Met in human EBC1 cells assessed as inhibition of p44/42 phosphorylation at 0.16 to 20 uM after 2 hrs by Western blotting analysis; format: cell-based; summary of the method: as §1
[28] = tested on: MKN-45; test: Antiproliferative activity against human MKN45 cells after 72 hrs; settings: MKN-45, 72 h
[29] = Antiproliferative activity against human EBC1 cells after 72 hrs; settings: EBC-1, 72 h
[30] = target: T2, Hepatocyte growth factor receptor; test: Inhibition of c-Met phosphorylation in gefitinib-resistant human HCC827 cells at 0.5 uM after 2 hrs by Western blotting analysis; format: cell-based; summary of the method: as §1

inhibition [1]: Active | inhibition [2]: Dose-dependent effect | IC50 [3]: 11600 nM | inhibition [4]: Active | inhibition [7]: Dose-dependent effect | inhibition [8]: Active | IC50 [9]: > 1000 nM | IC50 [10]: > 1000 nM | IC50 [11]: > 1000 nM | IC50 [13]: 12700 nM | IC50 [14]: > 1000 nM | IC50 [15]: 349 nM | inhibition [16]: Dose-dependent effect | clearance [17]: 53 mL/min/kg | inhibition [18]: Active | bioavailability [19]: 12.8% | IC50 [21]: > 1000 nM | inhibition [22]: Dose-dependent effect | IC50 [23]: 16200 nM | IC50 [24]: > 1000 nM | IC50 [25]: 15500 nM | IC50 [26]: 336 nM | inhibition [27]: Active | IC50 [28]: 290 nM | inhibition [30]: Active
SMILES: C[C@@H](Sc1cc(-c2cnn(C3CCNCC3)c2)cnc1N)c1c(Cl)ccc(F)c1Cl
Activity [5]: Non-toxic | IC50 [6]: 610 nM | Activity [12]: 60.1% | Activity [20]: 69.6% | IC50 [29]: 710 nM
